pIC50: −log10 of the molar value.
Key:
[1] = Selectivity index, ratio of IC50 for CHO cells to IC50 for chloroquine-sensitive Plasmodium falciparum D10; type: toxicity, cell-based; details: hamster, read-out: Ratio IC50
[2] = tested on: CHO; assay: Cytotoxicity against CHO cells by MTT assay; type: cell-based; details: Cricetulus griseus
How it was run: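 MTT colorimetric growth/survival assay. Samples from 2 mg/mL stocks in 10% methanol or 10% DMSO, suspensions allowed, stored at -20 °C; 10-fold serial dilutions in complete medium, six concentrations. Emetine reference from 100 µg/mL down to 0.001 µg/mL. Triplicate, one occasion; IC50 by nonlinear dose-response curve fitting.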

[3] = tested on: Plasmodium falciparum; assay: Antiplasmodial activity after 48 hrs against chloroquine-sensitive Plasmodium falciparum D10 infected human erythrocytes by LDH reporter assay; type: functional, organism-based; details: D10, 48 h
How it was run: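 Asexual erythrocytic P. falciparum D10 (CQ-sensitive) kept in continuous culture (modified Trager–Jensen); growth read by parasite lactate dehydrogenase assay (modified Makler). Samples from 2 mg/mL stocks in 10% DMSO, sonicated, suspensions allowed; tested from 100 µg/mL in 2-fold serial dilutions in complete medium, 10 concentrations down to 0.2 µg/mL. Chloroquine reference from 100 ng/mL. Duplicate, one occasion; IC50 from full dose-response.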

[4] = tested on: CHO; assay: Cytotoxicity against CHO cells at 100 ug/mL by MTT assay; type: cell-based, Cricetulus griseus; details: chinese hamster

Structure (SMILES)	selectivity ratio [1]	pIC50 [2]	pIC50 [3]	IC90 [3] [µM]	Activity [4]
CCCN[C@@H](c1ccc(C)cc1)[C@H](CO)Oc1ccccc1	23.8	3.49	4.86	252	–
Cc1ccc([C@@H]2[C@H](OCc3ccccc3)COCN2CC(C)C)cc1 (relative stereo)	–	–	4.52	–	–
OC[C@H](Oc1ccccc1)[C@@H](NCc1ccccc1)c1ccccc1F (relative stereo)	–	–	4.60	223	–
CCCN[C@@H](c1cccc(OC)c1)[C@H](CO)Oc1ccccc1	–	–	4.60	102	–
Cc1ccc([C@H](NCC(C)C)[C@H](CO)OCc2ccccc2)cc1 (relative stereo)	9.4	3.84	4.82	70.8	–
CCN(CC)CCCC(C)Nc1ccnc2cc(Cl)ccc12 (centres undefined) [CHLOROQUINE]	–	–	–	0.067	–
CO[C@@H]1COCN(C(C)(C)C)[C@@H]1c1ccc(C)cc1 (relative stereo)	–	–	3.92	–	–
CCCN[C@@H](c1ccccc1)[C@H](CO)Oc1ccccc1	–	–	4.07	–	–
CC(C)N[C@@H](c1ccccc1)[C@H](CO)OCc1ccccc1 (relative stereo)	–	–	4.34	165	–
Brc1ccccc1[C@@H]1[C@H](OCc2ccccc2)COCN1Cc1ccccc1 (relative stereo)	–	–	4.85	38.6	Non-toxic
CC[C@H]1CN2CCc3cc(OC)c(OC)cc3[C@@H]2C[C@@H]1C[C@H]1NCCc2cc(OC)c(OC)cc21 [EMETINE]	–	6.97	–	–	–
OC[C@H](OCc1ccccc1)[C@@H](NCc1ccccc1)c1ccccc1Br (relative stereo)	–	–	4.98	43.1	Non-toxic
CC(C)N1COC[C@@H](OCc2ccccc2)[C@H]1c1ccccc1 (relative stereo)	–	–	4.18	–	–
Fc1ccccc1[C@@H]1[C@H](Oc2ccccc2)COCN1Cc1ccccc1 (relative stereo)	–	–	4.77	118	Non-toxic
CCCN1COC[C@@H](Oc2ccccc2)[C@H]1c1ccc(C)cc1 (relative stereo)	–	–	3.89	–	–
COc1cccc([C@@H]2[C@H](OC)COCN2C2CCCCC2)c1 (relative stereo)	–	–	4.37	–	–
Clc1ccc([C@@H]2[C@H](OCc3ccccc3)COCN2c2ccccc2)cc1 (relative stereo)	–	–	4.71	138	–
CCCN[C@@H](c1ccc(OC)cc1)[C@H](CO)Oc1ccccc1	8.8	3.84	4.78	47.8	–
CCCN1COC[C@@H](Oc2ccccc2)[C@H]1c1ccccc1 (relative stereo)	–	–	4.07	–	–
CCCN1COC[C@@H](Oc2ccccc2)[C@H]1c1ccc(OC)cc1	–	–	4.06	–	–
OC[C@H](OCc1ccccc1)[C@H](Nc1ccccc1)c1ccc(Cl)cc1 (relative stereo)	–	–	5.20	12.5	Non-toxic
Cc1ccc([C@@H]([C@H](CO)OCc2ccccc2)N(C)CC(C)C)cc1 (relative stereo)	–	–	4.09	–	–
COc1cccc([C@@H](NC2CCCCC2)[C@H](CO)OC)c1 (relative stereo)	–	–	3.76	–	–

— ChEMBL document CHEMBL1136969, “Synthesis of novel 2-alkoxy-3-amino-3-arylpropan-1-ols and 5-alkoxy-4-aryl-1,3-oxazinanes with antimalarial activity” (J Med Chem, 2009)
